Tests used:
Format in all cases: functional
[1] = system: 6C3HED; assay: Inhibition of tumor growth of 6C3HED lymphosarcoma tumor cell line in mice at a dose of 300 mg/kg given orally (daily x 8); details: Mus musculus, route oral
Method in brief: (§1)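 C3H mice received subcutaneous 1-2 mm 6C3HED lymphosarcoma fragments, which grew for 1 day before treatment. The agent was suspended in 2.5% emulphor and given by oral gavage once daily on days 2-9. On day 10, intact tumors were measured by calipers to estimate tumor weight. Percent inhibition was taken from treated versus untreated control tumor weights, mostly with 10 mice per group.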

[2] = system: 6C3HED; assay: Inhibition of tumor growth of 6C3HED lymphosarcoma tumor cell line in mice at a dose of 150 mg/kg given orally(daily x 8); details: Mus musculus, po; method in brief: as §1
[3] = system: 6C3HED; assay: Inhibition of tumor growth of 6C3HED lymphosarcoma tumor cell line in mice at a dose of 200 mg/kg given orally(daily x 8); details: Mus musculus, po; method in brief: as §1
[4] = system: CX-1; assay: Inhibition of tumor growth of CX-1 cell line at 600 mg/kg; details: Homo sapiens
[5] = system: Mus musculus; assay: Lethal dose against C3H mouse with subcutaneously implanted 6C3HED lymphosarcoma; details: sc
Method in brief: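 C3H mice bearing subcutaneously implanted 6C3HED lymphosarcoma fragments (1-2 mm), grown 1 day before treatment. Compound suspended in 2.5% emulphor and given po by gavage daily × 8 (days 2-9). Deaths from drug toxicity were recorded to give the lethal dose.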

Row | Structure (SMILES) | inhibition in vivo at 300 mg/kg [1] | inhibition in vivo at 150 mg/kg [2] | inhibition in vivo at 200 mg/kg [3] | inhibition in vivo at 600 mg/kg [4] | LD50 [5]
1 | COc1csc(S(=O)(=O)NC(=O)Nc2ccc(Cl)cc2)c1 | 69% | 36% | – | – | –
2 | O=C(Nc1ccc(Cl)c(Cl)c1)NS(=O)(=O)c1cc2c(s1)CCCC2 | – | – | 44% | – | –
3 | CCc1ccc(S(=O)(=O)NC(=O)Nc2ccc(Cl)cc2)[nH]1 | 56% | – | – | – | –
4 | CCc1csc(S(=O)(=O)NC(=O)Nc2ccc(Cl)cc2)c1 | 93% | 55% | – | – | –
5 | O=C(Nc1ccc(Cl)cc1)NS(=O)(=O)c1cc2c(s1)CCC2 | 16% | 16% | – | – | –
6 | CCCOc1ccc(S(=O)(=O)NC(=O)Nc2ccc(Cl)cc2)s1 | 63% | 44% | – | – | –
7 | O=C(Nc1ccc(Cl)cc1)NS(=O)(=O)c1scc2c1CCCC2 | 15% | 0% | – | – | –
8 | CCc1ccc(S(=O)(=O)NC(=O)Nc2ccc(Cl)cc2)s1 | 89% | 57% | – | – | –
9 | Cc1ccsc1S(=O)(=O)NC(=O)Nc1ccc(Cl)cc1 | 62% | 17% | – | – | –
10 | CCc1ccsc1S(=O)(=O)NC(=O)Nc1ccc(Cl)cc1 | 25% | 21% | – | – | –
11 | CCOc1ccc(S(=O)(=O)NC(=O)Nc2ccc(Cl)cc2)s1 | 96% | 69% | – | – | –
12 | O=C(Nc1ccc(Cl)cc1)NS(=O)(=O)c1cccs1 | 66% | 16% | – | – | –
13 | CSc1ccc(S(=O)(=O)NC(=O)Nc2ccc(Cl)cc2)s1 | 62% | 29% | – | – | –
14 | Cc1cc(S(=O)(=O)NC(=O)Nc2ccc(Cl)cc2)sc1C | 73% | 42% | – | – | –
15 | CCCc1ccc(S(=O)(=O)NC(=O)Nc2ccc(Cl)cc2)s1 | 39% | 38% | – | – | –
16 | Cc1ccc(S(=O)(=O)NC(=O)Nc2ccc(Cl)c(Cl)c2)s1 | 61% | 24% | – | – | –
17 | CC(C)c1ccc(S(=O)(=O)NC(=O)Nc2ccc(Cl)cc2)s1 | 63% | 42% | – | – | –
18 | COc1ccc(S(=O)(=O)NC(=O)Nc2ccc(Cl)cc2)s1 | 100% | 93% | – | 62% | 450 mg/kg
19 | CC(C)(C)c1ccc(S(=O)(=O)NC(=O)Nc2ccc(Cl)cc2)s1 | 10% | 7% | – | – | –
20 | O=C(Nc1ccc(Cl)cc1)NS(=O)(=O)c1ccc(Cl)s1 | 89% | 58% | – | – | –
21 | CCc1ccc(S(=O)(=O)NC(=O)Nc2ccc(Cl)cc2)o1 | 80% | 57% | – | – | –
22 | O=C(Nc1ccc(Cl)cc1)NS(=O)(=O)c1cc(Br)c(Br)s1 | 52% | 25% | – | – | –
23 | O=C(Nc1ccc(Cl)cc1)NS(=O)(=O)c1scc2c1CCC2 | 51% | 36% | – | – | –
24 | CCc1sc(S(=O)(=O)NC(=O)Nc2ccc(Cl)cc2)cc1C | 58% | 26% | – | – | –
